Bioassay records from PubChem.
APJ agonist: agonists of human apelin receptor APJ, primary screen, CHO-K1 cells, PathHunter beta-arrestin, luminescence; P35414; 0% DMSO wells, 100% apelin; activation, % at 20 µM; 330,000 tested, 0.11% active;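 active = activation more than six SD over the plate average, tested at 20 µM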;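 also: 0% = DMSO alone and 100% = apelin-13 at 10 nM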
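Incubation: overnight seeding, 90 min compound at 25 °C, 1 h detection; test system: PathHunter CHO-K1 APJ (AGTRL-1) beta-arrestin reporter cells; amount: 1000 cells/well; doses: one dose, 20 µM compound, 1% DMSO; measured by: beta-gal luminescence; measure: agonist-driven arrestin binding to APJ; benchmarks: negative DMSO alone, positive Apelin-13 at 10 nM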
CCR6 antagonist: CCR6 receptor antagonists, primary screen, cell-based, CHO-K1, luminescence, beta-arrestin, uHTS. inhibition, % at 20 µM. AID 493098, 2011. CHO-K1 CCR6 PathHunter beta-arrestin, CCL20-stimulated. 340,000 tested, 0.49% active;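 active = compounds whose inhibition of the agonist-driven luminescence signal at 20 µM reaches about 50%, limit read from the data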;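 also: cells stimulated with CCL20 at 14 nM final; plate controls were DMSO with CCL20 for no effect and DMSO without agonist for full effect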
EBI2 antag: EBI2 receptor antagonists, beta-arrestin recruitment, primary screen, cell-based, luminescence, 7a,25-OHC stimulation, uHTS | inhibition, % at 5 µM | 360,000 tested, 0.81% active | 7a,25-OHC stimulated; in the data active = inhibition above about 38%;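 also: enzyme fragment complementation signal reports receptor beta-arrestin coupling in cells; 0% = agonist plus DMSO wells and 100% = wells without agonist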
APJ antag: antagonists of human apelin receptor APJ, primary screen, CHO-K1 cells, beta-arrestin complementation, luminescence; 330,000 tested, 0.32% active; AID 2521, 2010; inhibition, % at 20 µM; P35414;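 active = inhibition above about 40% at 20 µM, limit read from the data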;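 also: cells challenged with 10 nM apelin-13 agonist together with compound; plate controls were apelin-13 plus DMSO wells for no effect and DMSO wells lacking apelin-13 for full effect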
CXCR6 inh: CXCR6 receptor inhibitors, primary screen, cell-based, beta-arrestin, luminescence, CHO-K1 PathHunter, 1536-well; C-X-C chemokine receptor type 6 (Homo sapiens), O00574; inhibition, % at 20 µM; 360,000 tested, 0.36% active; in the data active = inhibition above about 34%, passing the limit was not always enough;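 also: antagonist mode with CXCL16 agonist at 10 nM final; 0% = 10 nM CXCL16 with DMSO and 100% = unstimulated wells without agonist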
Target sequence (O00574 whole entry, looked up): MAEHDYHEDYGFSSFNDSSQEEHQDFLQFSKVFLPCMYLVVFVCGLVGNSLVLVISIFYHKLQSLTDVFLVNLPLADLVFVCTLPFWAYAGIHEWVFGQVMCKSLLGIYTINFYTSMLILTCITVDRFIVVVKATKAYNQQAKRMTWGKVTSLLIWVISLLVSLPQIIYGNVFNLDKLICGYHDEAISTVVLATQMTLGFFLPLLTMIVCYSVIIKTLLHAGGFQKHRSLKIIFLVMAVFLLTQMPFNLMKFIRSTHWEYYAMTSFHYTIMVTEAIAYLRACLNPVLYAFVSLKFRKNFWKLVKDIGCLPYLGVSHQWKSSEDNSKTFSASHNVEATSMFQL
EBI2 antag conf: EBI2 antagonist hit retest, beta-arrestin, confirmation, cell-based, single concentration, luminescence, 7a,25-OHC stimulation; shares compounds with EBI2 antag; 2,400 tested, 29% active; 7a,25-OHC antagonism; inhibition, % at 5 µM;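 active = inhibition of at least 50%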
EBI2 ag: EBI2 agonist activity of antagonist hits, confirmation, counter-screen for EBI2 antagonist project, cell-based, single concentration, agonist mode, luminescence; 2,400 tested, under 10 active; EBI2-expressing cells, 60 min; 0% vehicle, 100% 7α,25-dihydroxycholesterol control; shares compounds with EBI2 antag; AID 652000, 2013; activation, % at 5 µM;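 active = activation of at least 50%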
bGal cs: E. coli beta-galactosidase enzyme inhibition, confirmation, counter-screen for EBI2 antagonist project, biochemical, luminescence, single concentration; shares compounds with EBI2 antag; purified beta-galactosidase, luminescent Galacton Star, 15 min; inhibition, % at 5 µM; 2,400 tested, 1% active; AID 652176, 2013;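 active = replicate-average signal at least 3 plate SD below neutral wells, shown as high inhibition, flagging enzyme-inhibiting false positives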;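 also: 0% = DMSO wells with enzyme and 100% = wells lacking enzyme; higher means stronger loss of beta-gal luminescence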
An asterisk follows results filed as active. In the library only some 1.5% were active in any assay of this set; here they are far more common.

What do the screens show for `COc1ccc(OCC(=O)N2CCN(Cc3ccc(SC)cc3)CC2)cc1`?
APJ agonist: -3.1; CCR6 antagonist: 1.8; EBI2 antag: 71.0*; APJ antag: 7.7; CXCR6 inh: -4.2; EBI2 antag conf: 50.5*; EBI2 ag: 0.3; bGal cs: -2.9

How did Cc1cccc(CC(c2cccc(C)c2)N(C)C)c1 (stereo unspecified) do in these assays?
CCR6 antagonist: 8.0; EBI2 antag: -0.1; CXCR6 inh: 0.1

How did O=C(COc1ccc(Br)cc1)N1CCN(Cc2c[nH]c3ccccc23)CC1 do in these assays?
APJ agonist: 1.3; CCR6 antagonist: -5.2; EBI2 antag: 81.3*; APJ antag: 15.1; CXCR6 inh: -2.7; EBI2 antag conf: 53.9*; EBI2 ag: 1.1; bGal cs: 8.8

How did COc1ccc(OCC(=O)N2CCN(Cc3ccc4c(c3)OCO4)CC2)cc1 do in these assays?
APJ agonist: -1.3; CCR6 antagonist: 7.3; EBI2 antag: 86.3*; APJ antag: 16.6; CXCR6 inh: -0.6; EBI2 antag conf: 59.4*; EBI2 ag: 0.5; bGal cs: 8.6

What do the screens show for `Cc1ccc(OCC(=O)N2CCN(CC3CC4C=CC3C4)CC2)cc1` (stereo unspecified)?
APJ agonist: -2.3; CCR6 antagonist: 18.4; EBI2 antag: 84.2*; APJ antag: 17.0; CXCR6 inh: -5.5; EBI2 antag conf: 62.1*; EBI2 ag: -1.2; bGal cs: -5.5

What do the screens show for `Cn1c(=O)c2c(nc(-c3ccc(N(CCCl)CCCl)cc3)n2C)n(C)c1=O`?
CCR6 antagonist: -4.5; EBI2 antag: -1.9; CXCR6 inh: -1.8

Results for Cc1nc2cc(C(F)(F)F)ccc2n1C1CCN(Cc2nnnn2CCc2ccccc2)CC1 ?
APJ agonist: -3.9; CCR6 antagonist: -2.6; EBI2 antag: 37.2*; APJ antag: -11.8; CXCR6 inh: -4.5; EBI2 antag conf: 44.7; EBI2 ag: 0.8; bGal cs: 3.3

How did O=C1NC(=O)C(=Cc2ccc(-c3ccc(S(=O)(=O)N4CCOCC4)cc3)o2)C(=O)N1 do in these assays?
APJ agonist: 9.4; CCR6 antagonist: -4.2; EBI2 antag: -3.0; APJ antag: -8.5; CXCR6 inh: 5.1

What do the screens show for `O=C(COc1ccccc1)N1CCN(CC2CC3C=CC2C3)CC1` (stereo unspecified)?
APJ agonist: -1.8; CCR6 antagonist: 4.7; EBI2 antag: 41.8; APJ antag: 5.5; CXCR6 inh: -8.3

How did COC(=O)C1=C(c2ccc(-c3ccccc3)c(F)c2)C[C@@H]2CC[C@H]1N2C(=O)N1CCC(O)CC1 do in these assays?
APJ agonist: -3.5; CCR6 antagonist: 8.6; EBI2 antag: 1.0; APJ antag: 5.0; CXCR6 inh: -2.4

What do the screens show for `O=C(COc1ccc(Cl)cc1)N1CCN(Cc2ccc([N+](=O)[O-])cc2)CC1`?
APJ agonist: -6.0; CCR6 antagonist: 9.5; EBI2 antag: 94.3*; APJ antag: -1.7; CXCR6 inh: -15.4; EBI2 antag conf: 78.5*; EBI2 ag: -0.3; bGal cs: 5.3

Results for C=C(C)Cn1c(=O)n(CC2CS2)c2ccccc21 (stereo unspecified) ?
APJ agonist: -2.6; CCR6 antagonist: 2.4; EBI2 antag: -5.2; APJ antag: 4.3; CXCR6 inh: -21.8

What do the screens show for `COc1ccc(CN2CCN(C(=O)COc3ccc4ccccc4c3)CC2)c(OC)c1`?
APJ agonist: -3.7; CCR6 antagonist: 13.4; EBI2 antag: 77.8*; APJ antag: 4.6; CXCR6 inh: -6.4; EBI2 antag conf: 68.8*; EBI2 ag: 1.6; bGal cs: 8.0

How did CCCC[C@@H](C)C[C@@H](C)C(=O)N(C)[C@@H](CC(C)C)C(=O)N[C@H](C(=O)N(C)[C@H](C(=O)N1C[C@@H](O)C[C@H]1C(=O)N1C(=O)C=C[C@@H]1C)C(C)C)C(C)OC(C)=O (stereo partly specified) do in these assays?
APJ agonist: -5.3; CCR6 antagonist: 18.6; EBI2 antag: -7.6; APJ antag: 16.6; CXCR6 inh: 12.7

How did O=c1c2ccccc2nc(-c2ccccc2)n1-c1ccccc1 do in these assays?
APJ agonist: -0.8; CCR6 antagonist: 0.8; EBI2 antag: -7.6; APJ antag: 15.7; CXCR6 inh: -7.8

Results for COc1ccccc1OCC(=O)N1CCN(Cc2ccc3c(c2)OCO3)CC1 ?
APJ agonist: 0.1; CCR6 antagonist: 3.6; EBI2 antag: -0.4; APJ antag: 10.9; CXCR6 inh: -0.7

Results for Cc1cc(/C=C2\C(=O)NC(=O)N(c3ccc(Cl)cc3)C2=O)c(C)n1-c1sc2c(c1C#N)CCCC2 ?
APJ agonist: 4.5; CCR6 antagonist: -11.8; EBI2 antag: 28.8; APJ antag: 7.4; CXCR6 inh: -8.7
